# Experimental data of several laboratories.
SMILES,assay,test system,setting,concentration
C[C@]12C[C@@]34C=CC(=O)[C@@](C)(CCC(=O)Nc5c(O)ccc(C(=O)O)c5O)[C@@H]3[C@H](C[C@@H]1C4)O2,,"male C57BL/6 mouse, plasma","intravenous, 3 mg/kg, 5 min, single dose",20000 nM
CSc1cc(Oc2ccnc3[nH]c(=O)cnc23)ccc1NC(=O)Nc1cc(C(C)(C)C)nn1-c1ccccc1,,"BALB/c mouse, plasma","oral, 10 mg/kg/day, 14 h",~1000 nM
O=c1cc(-c2ccccc2)oc2c(O)c(O)ccc12,,"male CD-1 mouse, plasma","oral, 50 mg/kg, 4 h",24 ng/mL
O=S(=O)(c1cccc(C(F)(F)F)n1)N1CCc2ccc(OCc3c(F)cccc3Cl)cc21,,"mouse, plasma","intraperitoneal, 10 mg/kg, 2 h",290 nM
COc1cc(F)c([C@@H]2CNC(=O)[C@H]2NC(=O)Nc2ccccc2)c(F)c1,,"C57BL/6 mouse, plasma","oral, 3 mg/kg, 1 h",107 nM
O=c1nc(N2CCN(CC3CCCCC3)CC2)sc2c([N+](=O)[O-])cc(C(F)(F)F)cc12,,"CD-1 mouse, lung","oral, 100 mg/kg, 4 h",620 ng/mL
COc1ccc2[nH]c3c(C)c4ccnc(C(=O)N[C@H](C)CN(C)C)c4cc3c2c1,,"male C57BL/6 mouse, brain","intraperitoneal, 10 mg/kg, 2 h, single dose",260 nM
COc1cc(C)c(Sc2cnc(NC(=O)c3ccc(N4CCN(CCCCCCCNC(=O)COc5cccc6c5C(=O)N(C5CCC(=O)NC5=O)C6=O)CC4)cc3)s2)cc1C(=O)N1CCN(C(C)=O)CC1 (centres unmarked),,"male C57BL/6 mouse, plasma","intraperitoneal, 10 mg/kg, 8 h, single dose",~100 nM
O=C(O)C1CCN(c2ncc(-c3ccc4c(c3)OCCCO4)s2)CC1,,"male Swiss mouse, plasma","oral, 30 mg/kg, 2 h, single dose",5990 ng/mL
O=S(=O)(c1ccc(-c2ccc3nccc(Nc4ccncn4)c3c2)cc1)N1CCOCC1,,"female BALB/c mouse, plasma","intraperitoneal, 10 mg/kg, 8 h",2.16 ng/mL
CC(C)(Nc1nc(-c2ccccn2)nc2ccccc12)c1ccccn1,,"female BALB/c mouse, plasma","intravenous, 1 mg/kg, 1 h",487 ng/mL
O=S(=O)(c1cccc(C(F)(F)F)c1)N1c2cc(OCc3c(Cl)cncc3Cl)ccc2CC1C(F)(F)F (centres unmarked),,"mouse, plasma","intraperitoneal, 10 mg/kg, 2 h",600 nM
Cc1c2ccnc(C(=O)N[C@H](C)CN(C)C)c2cc2c3cc(O)ccc3n(C)c12,,"male C57BL/6 mouse, plasma","intraperitoneal, 10 mg/kg, 2 h, single dose",80 nM
O=C(N/N=C/c1ccc2ccccc2c1)c1ccc(O)cc1,,"male C57BL/6 mouse, plasma","intraperitoneal, 30 mg/kg, 2 h",~200 nM
O=S(=O)(c1cccc(C(F)(F)F)c1)N1CCc2ccc(OCc3c(Cl)cncc3Cl)cc21,,"mouse, plasma","intraperitoneal, 10 mg/kg, 4 h",620 nM
CC(C)Oc1cccc(-c2cnc(N3CCC(C(N)=O)CC3)s2)c1,,"male Swiss mouse, plasma","oral, 30 mg/kg, 30 min, single dose",416 ng/mL
CC(C)CN(C[C@@H](O)[C@H](Cc1ccccc1)NC(=O)O[C@H]1CO[C@H]2OCC[C@H]21)S(=O)(=O)c1ccc(N)cc1,,"BALB/c mouse, brain","intravenous, 2.5 mg/kg, 3 h",1.19 ng/g
CN(C)c1ncnc2[nH]cc(-c3cccc(Cl)c3)c12,mass spectrometry,"female C57BL/6 mouse, plasma","intraperitoneal, 20 mg/kg, 30 min, single dose",8700 nM
Cc1ccc(-c2cccc3cnc(Nc4ccc(C(=O)N5CCOCC5)cc4)nc23)cn1,,"mouse, plasma","intraperitoneal, 10 mg/kg, 2 h",0 nM
CC(C)Cc1nn(C)c(=O)c2c(SCCCO)n(Cc3cccc4ccccc34)cc12,,"mouse, lung","intraperitoneal, 20 mg/kg, 7 days, single dose",0 nM
O=S(=O)(c1cccc(C(F)(F)F)c1)N1CCc2ccc(OCc3c(F)cncc3Cl)cc21,,"mouse, plasma","intraperitoneal, 10 mg/kg, 2 h",410 nM
[2H]c1c([2H])c([2H])c(-c2ccc([C@H](Cn3ccnc3)NC(=O)c3ccc(-c4nnc(-c5ccccc5)o4)cc3)c(Cl)c2)c([2H])c1[2H],,"BALB/c mouse, liver","oral, 25 mg/kg, 4 h, single dose",17000 nM
c1ccc(-c2nc(N3CCC(c4ccccn4)C3)c3ccccc3n2)nc1 (centres unmarked),,"female BALB/c mouse, plasma","oral, 50 mg/kg, 2 h",2730 ng/mL
